The source made the active and inactive calls. No cut-off for these calls is given here.
How the values were obtained:
Oryctolagus cuniculus [1] = test: Concentration of propranolone oxime in cornea of rabbit after 30 min administration of compound; N/A= no oxime can be present after administration of propranolone hydrochloride; assay type: functional, organism-based
Outline: (§1)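 Adult male New Zealand albino rabbits (2.5–3.5 kg), at least four per time point. 100 µL of a 1% solution in saline was instilled topically into both eyes. Animals were killed at 30, 60 or 120 min. Cornea and iris-ciliary body were homogenized in methanol to 10% homogenates and deproteinized by centrifugation. Aqueous humor was analysed undiluted. HPLC was calibrated against spiked control-rabbit tissue. Values are mean ± SE, µg/g.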

Oryctolagus cuniculus [2] = test: Concentration of propranolone oxime in aqueous humor of rabbit after 30 min administration of compound; N/A= no oxime can be present after administration of propranolone hydrochloride; assay type: functional, organism-based; details: Aqueous humor of eyeball; outline: as §1
Oryctolagus cuniculus [3] = test: Percentage change of IOP in rabbits after 6 hr administration (1%) of compound; assay type: functional
Outline: (§2)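 Rabbits received 1% or 2.5% drug solution in pH 7.4 buffer or saline in both eyes, at least four per group. A control group of at least three rabbits received carrier only. IOP was read by pneumatonometer in unrestrained, unanesthetized animals after one drop of 0.5% propacaine diluted 1:2 with saline. Readings were taken at 30 and 60 min and at 2–8 h. Values are mean ± SE, with significance by Student's t test.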

Oryctolagus cuniculus [4] = test: Percentage change of IOP in rabbits after 3h administration (1%) of compound; assay type: functional; outline: as §2
Oryctolagus cuniculus [5] = test: Percentage change of IOP in rabbits after 4 hr administration (1%) of compound; assay type: functional; outline: as §2
Oryctolagus cuniculus [6] = test: Concentration of propranolone oxime in cornea of rabbit after 60 min administration of compound; N/A= no oxime can be present after administration of propranolone hydrochloride; assay type: functional, organism-based; outline: as §1
Oryctolagus cuniculus [7] = test: Effect on IOP of rabbits 4 hr after administration (2.5%); assay type: functional
Outline: (§3)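 IOP was read by pneumatonometer in unrestrained, unanesthetized rabbits after local propacaine drops. Drug was given as a 1% or 2.5% solution in pH 7.4 buffer or saline to both eyes, at least four rabbits per group; controls (at least three) received carrier only. Readings were taken at 30 and 60 min and at 2, 3, 4, 6 and 8 h. Values are mean ± SE; Student's t test.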

Oryctolagus cuniculus [8] = test: Concentration of propranolone oxime in iris-ciliary body of rabbit after 30 min administration of compound; N/A= no oxime can be present after administration of propranolone hydrochloride; assay type: functional, organism-based; outline: as §1
Oryctolagus cuniculus [9] = test: Effect on IOP of rabbits 30 mins after administration (1%); assay type: functional; outline: as §3
Oryctolagus cuniculus [10] = test: Effect on IOP of rabbits 6 hr min after administration (1%); assay type: functional; outline: as §3
Oryctolagus cuniculus [11] = test: Concentration of propranolone oxime in aqueous humor of rabbit after 120 min administration of compound; N/A= no oxime can be present after administration of propranolone hydrochloride; assay type: functional, organism-based; details: Aqueous humor of eyeball; outline: as §1
Oryctolagus cuniculus [12] = test: Effect on IOP of rabbits 6 hr min after administration (2.5%); assay type: functional; outline: as §3
Oryctolagus cuniculus [13] = test: Percentage change of IOP in rabbits after 3h administration (2.5%) of compound; assay type: functional; outline: as §2
Oryctolagus cuniculus [14] = test: Concentration of propranolone oxime in cornea of rabbit after 120 min administration of compound; N/A= no oxime can be present after administration of propranolone hydrochloride; assay type: functional, organism-based; outline: as §1
Oryctolagus cuniculus [15] = test: Percentage change of IOP in rabbits after 2 hr administration (2.5%) of compound; assay type: functional; outline: as §3
Oryctolagus cuniculus [16] = test: Concentration in iris-ciliary body of rabbit after 30 min administration of compound; assay type: functional, organism-based; outline: as §1
Oryctolagus cuniculus [17] = test: Concentration of propranolone oxime in iris-ciliary body of rabbit after 120 min administration of compound; N/A= no oxime can be present after administration of propranolone hydrochloride; assay type: functional, organism-based; outline: as §1
Oryctolagus cuniculus [18] = test: Effect on IOP of rabbits 60 min after administration (1%); assay type: functional; outline: as §3
Oryctolagus cuniculus [19] = test: Effect on IOP of rabbits 4 hr after administration (1%); assay type: functional; outline: as §3
Oryctolagus cuniculus [20] = test: Percentage change of IOP in rabbits after 4 hr administration (2.5%) of compound; assay type: functional; outline: as §2
Oryctolagus cuniculus [21] = test: Percentage change of IOP in rabbits after 30 min administration (2.5%) of compound; assay type: functional; outline: as §2
Oryctolagus cuniculus [22] = test: Concentration in cornea of rabbit after 30 min administration of compound; assay type: functional, organism-based; outline: as §1
Oryctolagus cuniculus [23] = test: Percentage change of IOP in rabbits after 60 min administration (1%) of compound; assay type: functional; outline: as §2
Oryctolagus cuniculus [24] = test: Percentage change of IOP in rabbits after 30 min administration (1%) of compound; assay type: functional; outline: as §2
Oryctolagus cuniculus [25] = test: Percentage change of IOP in rabbits after 6 hr administration (2.5%) of compound; assay type: functional; outline: as §2
Oryctolagus cuniculus [26] = test: Effect on IOP of rabbits 8 hr min after administration (2.5%); assay type: functional; outline: as §3
Oryctolagus cuniculus [27] = test: Effect on IOP of rabbits 3h after administration (1%); assay type: functional; outline: as §3
Oryctolagus cuniculus [28] = test: Effect on IOP of rabbits 2 hr after administration (2.5%); assay type: functional; outline: as §3
Oryctolagus cuniculus [29] = test: Percentage change of IOP in rabbits after 60 min administration (2.5%) of compound; assay type: functional; outline: as §2
Oryctolagus cuniculus [30] = test: Percentage change of IOP in rabbits after 0 min administration (1%) of compound; assay type: functional; outline: as §3
Oryctolagus cuniculus [31] = test: Effect on IOP of rabbits 8 hr min after administration (1%); assay type: functional; outline: as §3
Oryctolagus cuniculus [32] = test: Percentage change of IOP in rabbits after 0 min administration (2.5%) of compound; assay type: functional; outline: as §3
Oryctolagus cuniculus [33] = test: Effect on IOP of rabbits 0 min after administration (2.5%); assay type: functional; outline: as §3
Oryctolagus cuniculus [34] = test: Percentage change of IOP in rabbits after 8 hr administration (2.5%) of compound; assay type: functional; outline: as §2
Oryctolagus cuniculus [35] = test: Effect on IOP of rabbits 0 min after administration (1%); assay type: functional; outline: as §3
Oryctolagus cuniculus [36] = test: Percentage change of IOP in rabbits after 2 hr administration (1%) of compound; assay type: functional; outline: as §3
Oryctolagus cuniculus [37] = test: Percentage change of IOP in rabbits after 8 hr administration (1%) of compound; assay type: functional; outline: as §2
Oryctolagus cuniculus [38] = test: Effect on IOP of rabbits 3h after administration (2.5%); assay type: functional; outline: as §3
Oryctolagus cuniculus [39] = test: Effect on IOP of rabbits 2 hr after administration (1%); assay type: functional; outline: as §3
Oryctolagus cuniculus [40] = test: Concentration in cornea of rabbit after 60 min administration of compound; assay type: functional, organism-based; outline: as §1
Oryctolagus cuniculus [41] = test: Concentration of propranolone oxime in iris-ciliary body of rabbit after 60 min administration of compound; N/A= no oxime can be present after administration of propranolone hydrochloride; assay type: functional, organism-based; outline: as §1
Oryctolagus cuniculus [42] = test: Effect on IOP of rabbits 30 mins after administration (2.5%); assay type: functional; outline: as §3
Oryctolagus cuniculus [43] = test: Concentration of propranolone oxime in aqueous humor of rabbit after 60 min administration of compound; N/A= no oxime can be present after administration of propranolone hydrochloride; assay type: functional, organism-based; details: Aqueous humor of eyeball; outline: as §1
Oryctolagus cuniculus [44] = test: Effect on IOP of rabbits 60 mins after administration (2.5%); assay type: functional; outline: as §3
Oryctolagus cuniculus [45] = test: Concentration in aqueous humor of rabbit after 60 min administration of compound; assay type: functional, organism-based; details: Aqueous humor of eyeball; outline: as §1
Oryctolagus cuniculus [46] = test: Concentration in aqueous humor of rabbit after 30 min administration of compound; assay type: functional, organism-based; details: Aqueous humor of eyeball; outline: as §1

CC(C)NCC(O)COc1cccc2ccccc12 (stereo unspecified) [PROPRANOLOL]
Concentration (Oryctolagus cuniculus [1]): inactive
Concentration (Oryctolagus cuniculus [2]): inactive
Change (Oryctolagus cuniculus [3]): -5.84%
Change (Oryctolagus cuniculus [4]): -11.04%
Change (Oryctolagus cuniculus [5]): -8.44%
Concentration (Oryctolagus cuniculus [6]): inactive
IOP (Oryctolagus cuniculus [7]): 25.6 mmHg
Concentration (Oryctolagus cuniculus [8]): inactive
IOP (Oryctolagus cuniculus [9]): 29 mmHg
IOP (Oryctolagus cuniculus [10]): 29 mmHg
Concentration (Oryctolagus cuniculus [11]): inactive
IOP (Oryctolagus cuniculus [12]): 25.4 mmHg
Change (Oryctolagus cuniculus [13]): 1.18%
Concentration (Oryctolagus cuniculus [14]): inactive
Change (Oryctolagus cuniculus [15]): 1.18%
Concentration (Oryctolagus cuniculus [16]): 8.1 µg/g
Concentration (Oryctolagus cuniculus [17]): inactive
IOP (Oryctolagus cuniculus [18]): 27.6 mmHg
IOP (Oryctolagus cuniculus [19]): 28.2 mmHg
Change (Oryctolagus cuniculus [20]): 0.79%
Change (Oryctolagus cuniculus [21]): >8.66%
Concentration (Oryctolagus cuniculus [22]): 47.1 µg/g
Change (Oryctolagus cuniculus [23]): >-10.39%
Change (Oryctolagus cuniculus [24]): >-9.1%
Change (Oryctolagus cuniculus [25]): 0%
IOP (Oryctolagus cuniculus [26]): 25.2 mmHg
IOP (Oryctolagus cuniculus [27]): 27.4 mmHg
IOP (Oryctolagus cuniculus [28]): 25.7 mmHg
Change (Oryctolagus cuniculus [29]): >9.84%
Change (Oryctolagus cuniculus [30]): 0%
IOP (Oryctolagus cuniculus [31]): 30.2 mmHg
Change (Oryctolagus cuniculus [32]): 0%
IOP (Oryctolagus cuniculus [33]): 25.4 mmHg
Change (Oryctolagus cuniculus [34]): -0.79%
IOP (Oryctolagus cuniculus [35]): 30.8 mmHg
Change (Oryctolagus cuniculus [36]): -5.52%
Change (Oryctolagus cuniculus [37]): -1.95%
IOP (Oryctolagus cuniculus [38]): 25.7 mmHg
IOP (Oryctolagus cuniculus [39]): 29.1 mmHg
Concentration (Oryctolagus cuniculus [40]): 14.5 µg/g
Concentration (Oryctolagus cuniculus [41]): inactive
IOP (Oryctolagus cuniculus [42]): 27.6 mmHg
Concentration (Oryctolagus cuniculus [43]): inactive
IOP (Oryctolagus cuniculus [44]): 27.9 mmHg
Concentration (Oryctolagus cuniculus [45]): 0.3 µg/g
Concentration (Oryctolagus cuniculus [46]): 1.3 µg/g

Reference: ChEMBL document CHEMBL1124215, “Improved delivery through biological membranes. 26. Design, synthesis, and pharmacological activity of a novel chemical delivery system for beta-adrenergic blocking agents” (1988)
